Assay results as given in ChEMBL document CHEMBL1136994, “Substitution of arginine with proline and proline derivatives in melanocyte-stimulating hormones leads to selectivity for human melanocortin 4 receptor” (J Med Chem, 2009).

What was measured:
[1] = molecular target: T1, Melanocyte-stimulating hormone receptor (Homo sapiens, UniProt Q01726); experiment: biochemical; assay type: cell-based, HEK293
[2] = molecular target: T1, Melanocyte-stimulating hormone receptor; assay type: functional, cell-based, HEK293
Melanocortin receptor 3 [3] = molecular target: T2, Melanocortin receptor 3 (Homo sapiens, UniProt P41968); experiment: Displacement of [125I][Nle4,Dphe7]-alpha-MSH from human MC3R expressed in HEK293 cells at 10 uM; assay type: cell-based
T2 sequence (P41968 whole entry): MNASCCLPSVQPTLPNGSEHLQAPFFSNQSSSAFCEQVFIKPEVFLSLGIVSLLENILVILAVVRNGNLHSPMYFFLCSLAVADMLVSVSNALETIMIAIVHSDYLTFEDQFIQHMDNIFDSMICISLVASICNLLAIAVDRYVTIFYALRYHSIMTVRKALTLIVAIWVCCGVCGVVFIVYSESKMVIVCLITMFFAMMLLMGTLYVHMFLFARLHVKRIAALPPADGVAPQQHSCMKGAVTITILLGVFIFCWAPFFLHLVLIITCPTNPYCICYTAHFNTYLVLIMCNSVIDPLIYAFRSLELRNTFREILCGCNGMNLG

Melanocortin receptor 5 [4] = molecular target: T3, Melanocortin receptor 5 (Homo sapiens, UniProt P33032); experiment: Displacement of [125I][Nle4,Dphe7]-alpha-MSH from human MC5R expressed in HEK293 cells at 10 uM; assay type: cell-based
T3 sequence (P33032 whole entry): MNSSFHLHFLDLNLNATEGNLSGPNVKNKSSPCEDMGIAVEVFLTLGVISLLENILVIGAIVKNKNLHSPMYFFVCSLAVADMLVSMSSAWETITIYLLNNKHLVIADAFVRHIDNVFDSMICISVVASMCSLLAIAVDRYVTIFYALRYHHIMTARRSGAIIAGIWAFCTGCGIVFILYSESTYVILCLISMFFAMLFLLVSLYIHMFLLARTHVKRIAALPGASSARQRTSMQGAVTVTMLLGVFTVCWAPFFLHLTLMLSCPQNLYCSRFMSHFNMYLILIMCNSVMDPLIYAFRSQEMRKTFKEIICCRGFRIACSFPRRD

Melanocortin receptor 4 [5] = molecular target: T4, Melanocortin receptor 4 (Homo sapiens, UniProt P32245); experiment: biochemical; assay type: cell-based, HEK293
T4 sequence (P32245 whole entry): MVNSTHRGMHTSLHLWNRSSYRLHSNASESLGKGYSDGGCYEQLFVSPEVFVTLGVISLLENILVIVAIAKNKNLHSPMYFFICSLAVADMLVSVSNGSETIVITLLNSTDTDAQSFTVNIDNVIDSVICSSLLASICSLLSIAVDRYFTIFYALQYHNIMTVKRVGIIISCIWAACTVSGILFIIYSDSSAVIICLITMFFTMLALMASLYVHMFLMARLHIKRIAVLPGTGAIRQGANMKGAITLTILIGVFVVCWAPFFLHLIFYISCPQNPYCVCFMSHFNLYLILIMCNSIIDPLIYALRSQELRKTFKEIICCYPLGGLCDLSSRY

Melanocortin receptor 4 [6] = molecular target: T4, Melanocortin receptor 4; assay type: functional, cell-based, HEK293
Melanocortin receptor 3 [7] = molecular target: T2, Melanocortin receptor 3; experiment: biochemical; assay type: cell-based, HEK293
Melanocortin receptor 3 [8] = molecular target: T2, Melanocortin receptor 3; assay type: functional, cell-based, HEK293
Melanocortin receptor 5 [9] = molecular target: T3, Melanocortin receptor 5; assay type: functional, cell-based, HEK293
Melanocortin receptor 4 [10] = molecular target: T4, Melanocortin receptor 4; experiment: Displacement of [125I][Nle4,Dphe7]-alpha-MSH from human MC4R expressed in HEK293 cells at 10 uM; assay type: cell-based
Summary of the method: (§1)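 Stably transfected HEK293 cells for each hMCR were seeded 48 h ahead at 100 000 cells/well. Buffer was MEM with 25 mM HEPES pH 7.4, 0.2% BSA, 1 mM 1,10-phenanthroline, leupeptin and bacitracin. […] After washing, cells were lysed in NaOH/Triton and counted by γ counter. Binding was scored at 10^-5 M.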

Melanocortin receptor 5 [11] = molecular target: T3, Melanocortin receptor 5; experiment: biochemical; assay type: cell-based, HEK293
[12] = molecular target: T1, Melanocyte-stimulating hormone receptor; experiment: Displacement of [125I][Nle4,Dphe7]-alpha-MSH from human MC1R expressed in HEK293 cells at 10 uM; assay type: cell-based
Summary of the method: as §1

T1 sequence (Q01726 whole entry): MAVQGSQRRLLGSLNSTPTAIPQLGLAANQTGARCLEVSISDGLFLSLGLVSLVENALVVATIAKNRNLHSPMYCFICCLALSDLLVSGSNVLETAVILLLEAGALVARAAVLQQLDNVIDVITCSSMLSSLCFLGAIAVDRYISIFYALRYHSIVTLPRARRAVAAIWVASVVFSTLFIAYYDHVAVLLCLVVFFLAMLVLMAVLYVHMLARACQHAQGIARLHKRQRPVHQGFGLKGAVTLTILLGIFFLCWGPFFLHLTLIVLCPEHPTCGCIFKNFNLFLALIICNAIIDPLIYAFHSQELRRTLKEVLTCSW

Compound | IC50 [1] [nM] | EC50 [2] [nM] | IC50 (Melanocortin receptor 3 [3]) | IC50 (Melanocortin receptor 5 [4]) | IC50 (Melanocortin receptor 4 [5]) [nM] | EC50 (Melanocortin receptor 4 [6]) [nM] | further results
CCCC[C@H](NC(=O)[C@@H](NC(=O)[C@H](Cc1ccc(O)cc1)NC(C)=O)C(C)C)C(=O)NCC(=O)N[C@@H](Cc1cnc[nH]1)C(=O)N[C@H](Cc1ccccc1)C(=O)N1CCC[C@H]1C(=O)N[C@@H](Cc1c[nH]c2ccccc12)C(=O)N[C@@H](CC(=O)O)C(=O)N[C@@H](CCCNC(=N)N)C(=O)N[C@@H](Cc1ccccc1)C(=O)NCC(N)=O | 190 | 120 | Not Active | Not Active | 270 | 210 | 
CCCC[C@H](NC(C)=O)C(=O)N[C@H]1CC(=O)NCCCC[C@@H](C(N)=O)NC(=O)[C@H](Cc2c[nH]c3ccccc23)NC(=O)[C@H](CCCN=C(N)N)NC(=O)[C@@H](Cc2ccccc2)NC(=O)[C@@H]2C[C@H](N=C(N)N)CN2C1=O |  | 2700 |  |  | 5.7 | 41 | IC50 (Melanocortin receptor 3 [7]): 2.8 nM; EC50 (Melanocortin receptor 3 [8]): 2500 nM; EC50 (Melanocortin receptor 5 [9]): 21 nM
CCCC[C@H](NC(=O)[C@@H](NC(=O)[C@H](Cc1ccc(O)cc1)NC(C)=O)C(C)C)C(=O)NCC(=O)N[C@@H](Cc1cnc[nH]1)C(=O)N[C@H](Cc1ccccc1)C(=O)N1C[C@H](NC(=N)N)C[C@H]1C(=O)N[C@@H](Cc1c[nH]c2ccccc12)C(=O)N[C@@H](CC(=O)O)C(=O)N[C@@H](CCCNC(=N)N)C(=O)N[C@@H](Cc1ccccc1)C(=O)NCC(N)=O | 830 | 1400 | Not Active | Not Active |  |  | IC50 (Melanocortin receptor 4 [10]): Not Active
CCCC[C@H](NC(C)=O)C(=O)N[C@H]1CC(=O)NCCCC[C@@H](C(N)=O)NC(=O)[C@H](Cc2c[nH]c3ccccc23)NC(=O)[C@@H]2C[C@H](NC(=N)N)CN2C(=O)[C@@H](Cc2ccccc2)NC(=O)[C@H](Cc2cnc[nH]2)NC1=O |  |  |  |  |  |  | IC50 [12]: Not Active
CCCC[C@H](NC(=O)[C@@H](NC(=O)[C@H](Cc1ccc(O)cc1)NC(C)=O)C(C)C)C(=O)NCC(=O)N[C@@H](Cc1cnc[nH]1)C(=O)N[C@H](Cc1ccccc1)C(=O)N1C[C@@H](NC(=N)N)C[C@H]1C(=O)N[C@@H](Cc1c[nH]c2ccccc12)C(=O)N[C@@H](CC(=O)O)C(=O)N[C@@H](CCCNC(=N)N)C(=O)N[C@@H](Cc1ccccc1)C(=O)NCC(N)=O | 1000 | > 5000 | Not Active | Not Active |  |  | IC50 (Melanocortin receptor 4 [10]): Not Active

More lines, main results first:

IC50 [1] [nM] | EC50 [2] [nM] | IC50 (Melanocortin receptor 3 [3]) | IC50 (Melanocortin receptor 5 [4]) | IC50 (Melanocortin receptor 4 [5]) [nM] | EC50 (Melanocortin receptor 4 [6]) [nM] | Compound | further results
> 3000 |  |  |  |  |  | CCCC[C@H](NC(C)=O)C(=O)N[C@H]1CC(=O)NCCCC[C@@H](C(N)=O)NC(=O)[C@H](Cc2c[nH]c3ccccc23)NC(=O)[C@@H]2C[C@H](N=C(N)N)CN2C(=O)[C@@H](Cc2ccc3ccccc3c2)NC(=O)[C@H](Cc2cnc[nH]2)NC1=O | 
400 | 19000 |  |  |  |  | CCCC[C@H](NC(C)=O)C(=O)N[C@H]1CC(=O)NCCCC[C@@H](C(N)=O)NC(=O)[C@H](Cc2c[nH]c3ccccc23)NC(=O)[C@@H]2C[C@@H](NC(=N)N)CN2C(=O)[C@@H](Cc2ccc3ccccc3c2)NC(=O)[C@H](Cc2cnc[nH]2)NC1=O | 
2.7 | 820 |  |  | 0.6 | 3500 | CCCC[C@H](NC(C)=O)C(=O)N[C@H]1CC(=O)NCCCC[C@@H](C(N)=O)NC(=O)[C@H](Cc2c[nH]c3ccccc23)NC(=O)[C@H](CCCN=C(N)N)NC(=O)[C@@H](Cc2ccccc2)NC(=O)[C@@H]2C[C@@H](N=C(N)N)CN2C1=O | IC50 (Melanocortin receptor 3 [7]): 1 nM; IC50 (Melanocortin receptor 5 [11]): 2.5 nM; EC50 (Melanocortin receptor 3 [8]): 14 nM; EC50 (Melanocortin receptor 5 [9]): 1.6 nM
> 4800 | > 1000 |  |  |  |  | CCCC[C@H](NC(C)=O)C(=O)N[C@H]1CC(=O)NCCCC[C@@H](C(N)=O)NC(=O)[C@H](Cc2c[nH]c3ccccc23)NC(=O)[C@@H]2CCCN2C(=O)[C@@H](Cc2ccccc2)NC(=O)[C@H](Cc2cnc[nH]2)NC1=O | 
600 | 160 |  |  |  |  | CCCC[C@H](NC(C)=O)C(=O)N[C@H]1CC(=O)NCCCC[C@@H](C(N)=O)NC(=O)[C@H](Cc2c[nH]c3ccccc23)NC(=O)[C@@H]2CCCN2C(=O)[C@@H](Cc2ccc3ccccc3c2)NC(=O)[C@H](Cc2cnc[nH]2)NC1=O | 
